{"source": "paper PMC10653054", "about": "(ACS Omega, 2023)", "key": {"Panc-1 cells [1]": {"tested_on": "Panc-1 cells", "assay": "Annexin V-FITC/PI dual staining flow cytometry apoptosis assay", "type": "cell-based, human", "conditions": "Panc-1, treated at IC50 concentration, 48 h", "in_short": "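Panc-1 cells were seeded, held overnight at 37 °C under 5% CO2, then exposed to test compound for 48 h. Untreated cells were the negative control. Cells were trypsinized, washed twice in PBS, pelleted at 1200 rpm and resuspended in binding buffer. Labelled annexin V and propidium iodide were added, and cells were incubated 15 min at room temperature in the dark. Flow cytometry followed.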"}, "[2]": {"tested_on": "normal human dermal fibroblast (HDF) cells", "assay": "MTT cytotoxicity assay, normal HDF cells", "type": "cell-based", "conditions": "48 h, read-out: In vitro antiproliferative effects (IC50) HDF", "in_short": "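Cells came from the National Cell Bank of Iran and were grown in RPMI-1640 or DMEM with 10% FBS at 37 °C, 5% CO2 and 100% humidity. Test compounds in 0.1% DMSO (n = 3) were incubated 48 h, then MTT for 3 h, with formazan OD read at 570 nm. Controls were 0.1% DMSO (negative) and etoposide (positive). IC50 came from dose–response curves, mean ± SE of at least three independent experiments.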"}, "[3]": {"tested_on": "caspase-3, cleaved-caspase-3, pro-caspase-3 in Panc-1 cells", "assay": "Western blot analysis of caspase-3 proteins", "type": "cell-based, human", "conditions": "Panc-1, IC50 concentration, 48 h", "in_short": "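Panc-1 cells were exposed to test compound and harvested after 48 h. Lysates were prepared in lysis buffer, and protein was quantified by Bradford assay. Proteins were separated on 15% SDS-PAGE, transferred to PVDF and probed with primary and secondary antibodies. β-actin was the loading control. Bands were detected by chemiluminescence and imaged.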"}, "Panc-1 cells [4]": {"tested_on": "Panc-1 cells", "assay": "Cell cycle analysis by PI staining flow cytometry", "type": "cell-based, human", "conditions": "Panc-1, IC50 concentration, 48 h; control 1.82%"}}, "data": [{"molecule": "O=c1[nH]nc(O)c2c(-c3cccc([N+](=O)[O-])c3)c3n(c12)CCn1cccc1-3", "note": "[7m, 11-Hydroxy-12-(3-nitrophenyl)-5,6-dihydropyrrolo[2″,1″:3′,4′]pyrazino[1′,2′:1,5] pyrrolo[2,3-d]pyridazin-8(9H)-one]", "values": [{"measurement": "necrosis (Q1)", "setting": "Panc-1 cells [1]; control 0.586", "result": 0.851, "unit": "%"}, {"measurement": "early apoptosis (Q3)", "setting": "Panc-1 cells [1]; control 4.12", "result": 5.56, "unit": "%"}, {"measurement": "late apoptosis (Q2)", "setting": "Panc-1 cells [1]; control 4.12", "result": 5.45, "unit": "%"}, {"measurement": "live cells (Q4)", "setting": "Panc-1 cells [1]; control 91.2", "result": 88.1, "unit": "%"}, {"measurement": "cell apoptosis (total apoptotic cells)", "setting": "Panc-1 cells [1]; untreated cells 8.24%", "result": 11.01, "unit": "%"}, {"measurement": "IC50", "setting": "[2]", "result": "> 100", "unit": "µM"}, {"measurement": "caspase-3 protein level", "setting": "[3]", "result": "downregulation"}, {"measurement": "pro-caspase-3 protein level", "setting": "[3]", "result": "remained unchanged"}, {"measurement": "proportion of cells in the sub-G1 phase", "setting": "Panc-1 cells [4]", "result": 5.47, "unit": "%"}]}]}
